PMC10834355 (Cell metabolism, 2023)
Like-named read-outs stand apart in the source and are kept apart here.

Assays:
[1] = tested on: human β-cell; details: ref El Ouaamari et al., 2016; cited from earlier work
[2] = tested on: EndoC-βH1 cells; assay: Static glucose-stimulated insulin secretion assay; type: cell-based, human
Summary of the method: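 EndoC-βH1 cells kept overnight in 2.8 mM glucose DMEM growth medium with vehicles (PBS, DMSO), PE 500 ng/ml and/or test compound 1.5 μM. Preincubated 1 hr in KRB (NaCl 115, NaHCO3 24, KCl 5, MgCl2 1, CaCl2 1, HEPES 10 mM; 0.2% BSA) at 2.8 mM glucose. Then 1 hr in KRB at 2.8 or 11.1 mM glucose with PE ± test compound. DNA content measured.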

[3] = tested on: human islets; assay: Western Blotting of phosphoproteins in human islets; type: cell-based; details: telaprevir 1.5 or 150 μM for 30 min
Summary of the method: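 Human islets cultured overnight in Miami Media #1A at 37°C, 5% CO2, then exposed to test compound for 30 min. RIPA lysates with protease and phosphatase inhibitors, protein by BCA, immunoblotted with phospho-specific and total antibodies.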

[4] = tested on: EndoC-βH1 cells; assay: Phospho-PAK1 Western Blotting; type: cell-based, human
Summary of the method: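 EndoC-βH1 cells transfected with scramble oligo or siFAK, or with empty vector or C-terminal 3X FLAG-tagged PTK2 cDNA (lipofectamine). Cells starved overnight in growth medium with 2.8 mM glucose, then stimulated in 2.8 mM glucose plus 0.1% BSA with PBS or PE ± test compound. siFAK cells treated 30 min. RIPA lysates with protease/phosphatase inhibitors, BCA assay, immunoblot for PAK1 S144 and total PAK1.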

[5] = target: T1, human neutrophil elastase (NE) (Homo sapiens, UniProt P08246); assay: Absorbance-based protease activity assay, human NE; type: biochemical
T1 sequence (P08246 30-267): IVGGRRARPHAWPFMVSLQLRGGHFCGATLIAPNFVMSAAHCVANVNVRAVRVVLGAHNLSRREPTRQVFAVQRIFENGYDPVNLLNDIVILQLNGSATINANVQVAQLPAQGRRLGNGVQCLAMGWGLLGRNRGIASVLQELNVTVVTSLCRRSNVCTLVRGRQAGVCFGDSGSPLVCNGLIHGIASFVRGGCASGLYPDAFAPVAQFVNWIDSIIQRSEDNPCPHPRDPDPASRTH

[6] = tested on: primary human β-cell cultures; assay: Viability assay in dispersed human islet cells; type: cell-based
Summary of the method: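 Human islets dispersed with TrypLE for 30 min at 37°C, neutralized with FBS, seeded on ECM/fibronectin and left overnight. Pretreated 24 h with water or FSLLRY-NH2 plus EdU 10 μM, then 24 h with vehicles or compounds plus EdU 10 μM. β-cells labelled with DA-ZP1; EdU Click-iT Alexa 647 and APC Annexin V. ≥4000 live (Zombie NIR-negative) cells counted by flow cytometry.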

[7] = tested on: Ins+ cells; assay: β-cell regeneration after metronidazole ablation in Tg; type: in vivo, zebrafish (Danio rerio); details: added to growth medium 4–6 dpf, vs DMSO
Summary of the method: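 Tg(ins:flag-NTR);Tg(tp1:H2BmCherry) zebrafish larvae had β-cells ablated in E3 medium with 10 mM metronidazole, 1% DMSO and 0.2 mM 1-phenyl-2-thiourea from 3 to 4 dpf. From 4 to 6 dpf, larvae were exposed to DMSO or test compound in the medium. Larvae then euthanized, fixed, immunostained with anti-insulin (1:100), imaged and Ins+ cells counted.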

[8] = tested on: HFD mice; assay: High-fat diet insulin-resistant mice, osmotic pump treatment; type: in vivo, C57BL6/J mice
Summary of the method: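 Male C57BL6/J mice, obtained at 4 weeks old, kept on low-fat or high-fat diet for 24 weeks. From week 20, weight-matched animals received vehicle (DMSO) or test compound at 30 or 300 μg/kg/day for 28 days by subcutaneous osmotic pump; low-fat mice got vehicle. GTT, ITT and in vivo GSIS at weeks 0 and 4; insulin by ELISA. Pancreas sections used for immunofluorescent β-cell proliferation and mass.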

[9] = target: human pancreatic elastase (PE); assay: Absorbance-based protease activity assay, human PE; type: biochemical; details: read-out: IC50 PE
Summary of the method: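 Human pancreatic elastase (500 ng) mixed with 15 two-fold dilutions of test compound starting at 20 μM. Blank (no-enzyme) and DMSO wells serve as controls. Preincubated 3 min at 37°C, then N-methoxysuccinyl-Ala-Ala-Pro-Val-p-nitroanilide added. After 2 h at 37°C, absorbance read at 405 nm, 21 reads over 5 min. IC50 derived from the dilution series.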

[10] = tested on: EndoC-βH1 cells; assay: Phospho-ERK1/2 Western Blotting; type: cell-based, human; details: PE +/− telaprevir for 30 min
[11] = target: porcine pancreatic elastase (pPE) (Sus scrofa, UniProt P00772); assay: Absorbance-based protease activity assay, pPE; type: biochemical
Summary of the method: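 Porcine pancreatic elastase (500 ng) was combined with 15 two-fold dilutions of test compound, starting at 20 μM. Controls were enzyme-free blank wells and enzyme-plus-DMSO wells. After 3 min at 37°C, N-methoxysuccinyl-Ala-Ala-Pro-Val-p-nitroanilide substrate was added. After 2 h at 37°C, absorbance at 405 was read every 15 s for 21 reads (5 min).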

[12] = tested on: transplanted human islets; type: in vivo, NSG mice; details: 4 weeks
Summary of the method: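 Male 8–10-week NSG mice received 1000 hand-picked human islet equivalents under the kidney capsule. After engraftment, vehicle (DMSO) or test compound was given by osmotic pump for 28 days. Grafts fixed overnight at 4°C in zinc formalin and cut as 5-μm paraffin serial sections. Sections co-stained for Ki67 or pHH3 with insulin and DAPI; cell death by TUNEL.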

[13] = tested on: HCV-infected individuals with diabetes; details: ref Davis et al., 2017; Tallón de Lara et al., 2014; cited from earlier work
[14] = tested on: EndoC-βH3 cells; assay: Viability assays; type: cell-based, human
Summary of the method: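 EndoC-βH3 cells exposed to 1 μM tamoxifen for 21 days, then 14 days wash-out. Starved overnight in 2.8 mM glucose medium and stimulated in 2.8 mM glucose with 0.1% BSA. Cells then trypsinized and labelled with EdU 5 μM for 3 h at 37°C, plus Annexin V. Up to 10,000 cells counted by flow cytometry. Caspase-3 activity measured colorimetrically at 405 nm.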

[15] = tested on: human islets; assay: Phospho-antibody microarray; type: cell-based; details: 30 min
Summary of the method: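 Human islets cultured overnight in Miami Media #1A at 37°C, 5% CO2. 200 hand-picked islet equivalents collected after 10- or 30-min stimulation and processed for the phospho-antibody array.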

[16] = tested on: human β-cells; assay: Proliferation; type: cell-based; details: 24 h, non-diabetic human islets
[17] = target: T2, human cathepsin G (Homo sapiens, UniProt P08311); assay: Absorbance-based protease activity assay, human cathepsin G; type: biochemical
T2 sequence (P08311 21-255): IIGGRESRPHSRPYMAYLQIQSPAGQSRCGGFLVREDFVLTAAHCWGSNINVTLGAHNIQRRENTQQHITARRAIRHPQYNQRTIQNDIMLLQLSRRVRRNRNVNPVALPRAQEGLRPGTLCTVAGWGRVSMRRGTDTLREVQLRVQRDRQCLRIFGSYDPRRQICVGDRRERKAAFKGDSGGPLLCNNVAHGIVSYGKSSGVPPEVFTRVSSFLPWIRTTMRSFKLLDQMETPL
Summary of the method: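 Human cathepsin G (500 ng) combined with 15 two-fold dilutions of test compound from 20 μM; blank and DMSO wells included. After 3 min at 37°C, succinyl-Ala-Ala-Pro-Phe-p-nitroanilide substrate added and absorbance at 405 nm read immediately, 21 reads over 5 min.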

[18] = tested on: EndoC-βH1 cells; assay: Brillouin microscopy of cell stiffness; type: cell-based, human; details: PE 250 ng/ml, or PE + telaprevir (750 nm), 24 hr
Summary of the method: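 After 24 hr incubation, stiffness of 12 cells per condition mapped by confocal Brillouin microscopy: 780 nm single-frequency laser, virtually imaged phase array spectrometer, non-contact longitudinal mechanical read-out.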

[19] = telaprevir HD 300 μg/kg/day, osmotic pumps

porcine pancreatic elastase (pPE), sequence (P00772 27-266): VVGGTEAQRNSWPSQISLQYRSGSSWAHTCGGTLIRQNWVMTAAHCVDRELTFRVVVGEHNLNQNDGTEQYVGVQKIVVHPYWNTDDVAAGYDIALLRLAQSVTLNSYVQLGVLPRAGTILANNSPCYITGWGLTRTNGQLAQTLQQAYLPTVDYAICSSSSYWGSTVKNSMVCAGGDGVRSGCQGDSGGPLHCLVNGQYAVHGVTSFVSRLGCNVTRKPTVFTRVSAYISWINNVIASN

## CC(C)[C@@H]1C(=O)N(S(C)(=O)=O)[C@@H]2CCN(C(=O)/C=C/CN3CCCCC3)[C@H]21.Cl [GW311616A]
[1]
  human β-cell proliferation: enhance human β-cell proliferation

## CCC[C@H](NC(=O)[C@@H]1[C@H]2CCC[C@H]2CN1C(=O)[C@@H](NC(=O)[C@@H](NC(=O)c1cnccn1)C1CCCCC1)C(C)(C)C)C(=O)C(=O)NC1CC1 [telaprevir]
[2]; PE 500 ng/ml + telaprevir 1.5 μM
  glucose responsiveness (GSIS) in cells treated with PE: restore glucose responsiveness
[2]; telaprevir 1.5 μM alone
  β-cell function (GSIS) in the absence of PE: maintained normal function
[3]
  phosphorylation levels of PAK1, PTK2B and ERK1/2: up-regulated
[4]; 30 min, PE vs PBS, or PE + telaprevir at high dose vs PE alone
  phospho-PAK1 levels in scramble cells: significantly increasing phosphorylation of PAK1
[4]; PE + telaprevir vs PE-treated siFAK samples, 30 min
  phosphorylated PAK1 in siFAK cells: significantly decreased
[4]; PE, or PE + telaprevir
  phospho-PAK1 levels in EV (empty vector) cells: restored
[5]
  IC50: 3600 nM
  concentrations that partially inhibit human NE activity: > 10 µM
[6]; PE +/− telaprevir for 24 h
  β-cell viability (EdU+/Annexin V+ in DA-ZP1+ cells): significantly improved β-cell survival
[7]
  Ins+ cells after β-cell ablation: significant increase
[8]; 4-week time point, vs HFD vehicle
  insulin sensitivity or GSIS: did not affect
[8]; high dose 300 μg/kg/day, week 4, vs HFD vehicle
  glucose tolerance: improvement in glucose tolerance
[8]; telaprevir 30 or 300 μg/kg/day vs HFD vehicle
  random-fed blood glucose levels or body weights: did not exhibit differences
[8]; telaprevir HD 300 μg/kg/day
  area under the curve during GTT: statistically similar to the LFD vehicle group, although not significantly different from vehicle-HFD mice
[8]; telaprevir HD 300 μg/kg/day vs HFD vehicle
  β-cell mass: significantly higher β-cell mass
[8]; telaprevir HD, after 4-week treatment compared to week 0
  4 h fasting C-peptide and fasting blood glucose: lowered
[8]; telaprevir LD 30 μg/kg/day vs HFD vehicle
  β-cell mass: comparable
[8]; telaprevir LD and HD vs HFD vehicle
  β-cell size: slightly lower β-cell size
[9]
  IC50: 15.8 nM
[10]
  phospho-ERK1/2 levels: significantly increased phospho-ERK1/2 levels
[11]; read-out: IC50 pPE
  IC50: 40.2 nM
[12]; 30 or 300 μg/kg/day, vs vehicle
  blood glucose (random-fed or fasting) levels, body weight, glucose sensitivity or human C-peptide levels: did not observe differences between groups
[12]; [19]
  Ki67+ β-cells in human grafts: increase
  TUNEL+ β-cells in human grafts: decrease
[13]
  HbA1C levels: reduce
  circulating C-peptide: increase
[14]; PE + telaprevir
  regeneration levels and survival of siFAK FSLLRY-treated cells: restored
[14]; tamoxifen-treated EndoC-βH3, PE, or PE + telaprevir
  proliferation/apoptosis ratio (β-cell viability) in scramble cells: boosted β-cell viability levels even higher than control cells
[15]
  protease-activated receptor (PARs) signaling cascade: significantly modulated
[16]
  proliferation of other islet cell types, including α-cells and δ-cells: did not significantly stimulate proliferation
[16]; telaprevir at 100 μg/ml
  β-cell apoptosis (TUNEL): significantly reducing apoptosis
  β-cell proliferation (Ki67 or pHH3), increase compared to control: ~ 3 fold
[17]
  inhibition of human cathepsin G: virtually no effect
[18]
  Brillouin frequency shift (stiffness): completely reverse these effects

## FSLLRY-NH2
[6]; FSLLRY-NH2 pre-incubation, PE + telaprevir 24 h
  capacity of telaprevir to counteract the detrimental effects of PE in FSLLRY-NH2 treated cells: impaired

## C[C@@H](O)[C@H]1C(=O)N2C(C(=O)O)=C(SC3CN(C4=NCCS4)C3)[C@H](C)[C@H]12 [tebipenem]
[5]
  IC50: 33600 nM
[9]
  IC50: 3600 nM
[11]
  IC50: 107000 nM

## CC(C)(C)C(=O)Oc1ccc(S(=O)(=O)Nc2ccccc2C(=O)NCC(=O)O)cc1 [sivelestat]
[7]
  Ins+ cells after β-cell ablation: trend towards an increase
[9]
  IC50: 2300 nM
[11]
  IC50: 2000 nM
[1]
  human β-cell proliferation: enhance human β-cell proliferation

B1: SerpinB1: endogenous protease (elastase) inhibitor derived from the liver that promotes human β-cell proliferation (protein, UniProt P30740 1-379, looked up)
Leukocyte elastase inhibitor: MEQLSSANTRFALDLFLALSENNPAGNIFISPFSISSAMAMVFLGTRGNTAAQLSKTFHFNTVEEVHSRFQSLNADINKRGASYILKLANRLYGEKTYNFLPEFLVSTQKTYGADLASVDFQHASEDARKTINQWVKGQTEGKIPELLASGMVDNMTKLVLVNAIYFKGNWKDKFMKEATTNAPFRLNKKDRKTVKMMYQKKKFAYGYIEDLKCRVLELPYQGEELSMVILLPDDIEDESTGLKKIEEQLTLEKLHEWTKPENLDFIEVNVSLPRFKLEESYTLNSDLARLGVQDLFNSSKADLSGMSGARDIFISKIVHKSFVEVNEEGTEAAAATAGIATFCMLMPEENFTADHPFLFFIRHNSSGSILFLGRFSSP
[1]
  human β-cell proliferation: promotes human β-cell proliferation
